Data set [1] has as its target T1, Human DJ-1 (Homo sapiens, UniProt Q99497).
T1 sequence (Q99497 1-189): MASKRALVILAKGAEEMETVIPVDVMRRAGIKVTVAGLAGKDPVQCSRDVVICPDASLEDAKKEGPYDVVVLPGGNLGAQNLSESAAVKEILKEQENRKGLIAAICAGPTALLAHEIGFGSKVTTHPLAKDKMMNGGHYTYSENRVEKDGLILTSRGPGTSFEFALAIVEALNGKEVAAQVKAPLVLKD
Briefly: Binding affinity and thermodynamics by ITC. An outline of the steps: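 Recombinant human DJ-1 (E. coli-expressed) dialysed into PBS to remove DTT; compounds in the same PBS with 5% DMSO. Titrations at 25 °C with protein in the cell and compound in the syringe: DJ-1 20 μM against compound 200 μM (muteins: protein 100 μM, compound 1 mM). Isotherms fitted to a one-site binding model.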
Background: ITC needs no label: the signal is the heat of the interaction.

In data set [2] the target is T1, Human DJ-1. Put plainly: Thermal stability of DJ-1 by DSF. It counts as binding. As to conditions: DJ-1 10 μM, compound 50 μM. The method in brief:
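Tag-free DJ-1 (10 μM) with compound (50 μM) in PBS, 0.01% Tween 20 and 2.5% DMSO, with SYPRO Orange dye (excitation 470 nm, emission 570 nm). Samples were heated from 30 to 85 °C at 2 °C/min. TM was taken from the inflection point of the derivative unfolding curve and compared with unbound protein.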
For orientation: DSF heats the sample and reads unfolding from a dye or from intrinsic fluorescence.

In data set [3] the target is T1, Human DJ-1. Briefly: In vitro glyoxalase activity assay with phenylglyoxal as substrate. It counts as biochemical. An outline of the steps:
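Recombinant DJ-1 0.5 μM with phenylglyoxal 2 μM in 100 mM potassium phosphate pH 7.0, 1% DMSO; compound 1.0 nM–30 μM. Initial velocities were taken from the loss of absorbance at 250 nm. Activity was expressed as the velocity ratio with versus without inhibitor, and sigmoidal fits gave the inhibition constant.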

Data set [4] addresses T2, DJ-1 in HeLa cells (Homo sapiens, UniProt Q99497).
T2 sequence (Q99497 1-189): T1 sequence (Q99497 1-189)
Briefly: Cellular thermal shift assay. It counts as cell-based. As to conditions: thermal treatment at 63 °C.

The test system of data set [5] is DJ-1 in HEK293 cells. Put plainly: Glyoxalase/deglycase activity in cells: CML-modified proteins by western blot. It counts as cell-based, human. As to conditions: glyoxal 2 mM. An outline of the steps: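 HEK293 cells (2×10^5 per 6 cm dish) were cultured 3 days in DMEM with 10% FBS, then starved 20 h in 1% FBS. Treatment was 3 h in DMEM with 1% FBS, 0.2% DMSO and compound, with or without glyoxal (2 mM). Lysates underwent SDS-PAGE, nitrocellulose transfer and immunoblotting for carboxymethyl lysine, DJ-1 and β-actin, detected with HRP secondaries.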
For orientation: A western blot detects proteins with antibodies after separation by electrophoresis.

Data set [6] concerns the target T2, DJ-1 in HeLa cells. Put plainly: CML-modified protein by western blot in HeLa cells. It counts as cell-based. The settings on record: highest concentration employed. The method in brief:
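HeLa cells (1.5×10^5 per well) were grown 24 h in DMEM with 10% FBS, starved 20 h in 0.5% FBS, then exposed 3 h to compound in 0.5% FBS with 0.2% DMSO. DJ-1 knockout HeLa cells were also used. RIPA lysates went to SDS-PAGE and nitrocellulose. The anti-CML blot was read by HRP chemiluminescence; DJ-1 and β-actin were detected by Cy5 fluorescence.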

A word on the Kd: it is a measure of binding affinity in units of concentration. Low readings indicate tighter binding, high ones weaker binding. One may read the IC50 as the concentration that inhibits the measured activity by half. Read a low IC50 as inhibition by little substance. As for `O=C1Nc2ccccc2C1=O` [compound 1, 1H-indole-2,3-dione], in data set [1], binding was characterised by a dissociation constant (Kd) of 3.2 ± 0.1 µM and the “enthalpic efficiency (EE)” value was determined as 1.1 kcal/mol. Besides, in data set [1] (ITC, 25 °C), the ΔH of binding was -11.6 ± 0.1 kcal/mol and the “−TΔS of binding” value was found to be 4.1 kcal/mol. In data set [2], the “ΔTM, thermal stabilization with respect to the unbound protein” value came out at 1.8 °C. The IC50 in data set [3] was determined as 13 µM. The “stabilization of the soluble form of DJ-1 in cells” value in data set [4] is “concentration-dependent stabilization”. Moreover, the “intensity of bands of proteins modified with CML compared with DMSO control” value in data set [5] is “increased significantly”. In addition, the “intensity of a protein modified with CML” value in data set [6] is reported as “clearly increases”.

The values are drawn from publication PMC6370461 (ACS chemical biology, 2018).
